Reference: ChEMBL document CHEMBL1139884, “Structure-based design, synthesis, and A-site rRNA cocrystal complexes of functionally novel aminoglycoside antibiotics: C2" ether analogues of paromomycin” (2007)
Converted amounts (≈) assume the structure as drawn.

How the values were obtained:
Escherichia coli = test: Antimicrobial activity against Escherichia coli ATCC 25922 after 20 to 24 hrs; assay type: functional
How it was run: (§1)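 Broth microdilution in duplicate; compound in 2.5% DMSO in water, overnight culture added to a final inoculum of about 10^2-10^3 CFU/well. Growth read as A595 after 20-24 h at 37°C, relative to a no-compound well. MIC reported as a range: complete inhibition at the higher concentration, viable cells at the lower. Ampicillin and tetracycline are the positive controls.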

Staphylococcus aureus = test: Antimicrobial activity against Staphylococcus aureus ATCC 13709 after 20 to 24 hrs; assay type: functional; how it was run: as §1

Row | SMILES | MIC (Escherichia coli) [µg/mL] | MIC (Staphylococcus aureus) [µg/mL]
1 | N[C@H]1[C@@H](O[C@H]2[C@H](O[C@@H]3O[C@H](CO)[C@@H](O)[C@H]3OCCNCCc3ccccc3)[C@@H](O)[C@H](N)C[C@@H]2N)O[C@H](CO)[C@@H](O)[C@@H]1O | > 100 | 12 (≈ 19.9 µM)
2 | NC[C@@H]1O[C@H](O[C@H]2[C@@H](OCCNCc3nc4ccccc4[nH]3)[C@H](O[C@@H]3[C@@H](O)[C@H](N)C[C@H](N)[C@H]3O[C@H]3O[C@H](CO)[C@@H](O)[C@H](O)[C@H]3N)O[C@@H]2CO)[C@H](N)[C@@H](O)[C@@H]1O | > 100 | > 100
3 | NCCO[C@H]1[C@H](O[C@@H]2[C@@H](O)[C@H](N)C[C@H](N)[C@H]2O[C@H]2O[C@H](CO)[C@@H](O)[C@H](O)[C@H]2N)O[C@H](CO)[C@H]1O | 6 (≈ 12 µM) | 12 (≈ 24.1 µM)
4 | NC[C@@H]1O[C@H](O[C@H]2[C@@H](OCCOCCCc3ccccc3)[C@H](O[C@@H]3[C@@H](O)[C@H](N)C[C@H](N)[C@H]3O[C@H]3O[C@H](CO)[C@@H](O)[C@H](O)[C@H]3N)O[C@@H]2CO)[C@H](N)[C@@H](O)[C@@H]1O | 20 (≈ 25.7 µM) | 5 (≈ 6.43 µM)
5 | NCCCNCCO[C@H]1[C@H](O[C@@H]2[C@@H](O)[C@H](N)C[C@H](N)[C@H]2O[C@H]2O[C@H](CO)[C@@H](O)[C@H](O)[C@H]2N)O[C@H](CO)[C@H]1O | 6 (≈ 10.8 µM) | 6 (≈ 10.8 µM)
6 | NC[C@@H]1O[C@H](O[C@H]2[C@@H](OCCNCCc3cc(C(F)(F)F)cc(C(F)(F)F)c3)[C@H](O[C@@H]3[C@@H](O)[C@H](N)C[C@H](N)[C@H]3O[C@H]3O[C@H](CO)[C@@H](O)[C@H](O)[C@H]3N)O[C@@H]2CO)[C@H](N)[C@@H](O)[C@@H]1O | > 10 | 2.5 (≈ 2.78 µM)
7 | NC[C@@H]1O[C@H](O[C@H]2[C@@H](OCCNCCCc3ccccc3)[C@H](O[C@@H]3[C@@H](O)[C@H](N)C[C@H](N)[C@H]3O[C@H]3O[C@H](CO)[C@@H](O)[C@H](O)[C@H]3N)O[C@@H]2CO)[C@H](N)[C@@H](O)[C@@H]1O | 3 (≈ 3.86 µM) | 0.6 (≈ 0.772 µM)
8 | NC[C@@H]1O[C@H](O[C@H]2[C@@H](OCCCCCc3ccccc3)[C@H](O[C@@H]3[C@@H](O)[C@H](N)C[C@H](N)[C@H]3O[C@H]3O[C@H](CO)[C@@H](O)[C@H](O)[C@H]3N)O[C@@H]2CO)[C@H](N)[C@@H](O)[C@@H]1O | 10 (≈ 13.1 µM) | 3 (≈ 3.94 µM)
9 | NC[C@@H]1O[C@H](O[C@H]2[C@@H](OCCNCc3ccnc(N)c3)[C@H](O[C@@H]3[C@@H](O)[C@H](N)C[C@H](N)[C@H]3O[C@H]3O[C@H](CO)[C@@H](O)[C@H](O)[C@H]3N)O[C@@H]2CO)[C@H](N)[C@@H](O)[C@@H]1O | 6 (≈ 7.84 µM) | 0.6 (≈ 0.784 µM)
10 | NC[C@@H]1O[C@H](O[C@H]2[C@@H](OCCNCCc3ccc4ccccc4c3)[C@H](O[C@@H]3[C@@H](O)[C@H](N)C[C@H](N)[C@H]3O[C@H]3O[C@H](CO)[C@@H](O)[C@H](O)[C@H]3N)O[C@@H]2CO)[C@H](N)[C@@H](O)[C@@H]1O | 10 (≈ 12.3 µM) | 1 (≈ 1.23 µM)
11 | NC[C@@H]1O[C@H](O[C@H]2[C@@H](OCCNCCc3ccc(-c4ccccc4)cc3)[C@H](O[C@@H]3[C@@H](O)[C@H](N)C[C@H](N)[C@H]3O[C@H]3O[C@H](CO)[C@@H](O)[C@H](O)[C@H]3N)O[C@@H]2CO)[C@H](N)[C@@H](O)[C@@H]1O | 20 (≈ 23.8 µM) | 5 (≈ 5.96 µM)
12 | NC[C@@H]1O[C@H](O[C@H]2[C@@H](OCCNCc3ccccc3)[C@H](O[C@@H]3[C@@H](O)[C@H](N)C[C@H](N)[C@H]3O[C@H]3O[C@H](CO)[C@@H](O)[C@H](O)[C@H]3N)O[C@@H]2CO)[C@H](N)[C@@H](O)[C@@H]1O | 3 (≈ 4.01 µM) | 3 (≈ 4.01 µM)
13 | CC(=O)N(CCO[C@H]1[C@H](O[C@@H]2[C@@H](O)[C@H](N)C[C@H](N)[C@H]2O[C@H]2O[C@H](CO)[C@@H](O)[C@H](O)[C@H]2N)O[C@H](CO)[C@H]1O[C@H]1O[C@@H](CN)[C@@H](O)[C@H](O)[C@H]1N)CCc1ccccc1 | 10 (≈ 12.4 µM) | 1 (≈ 1.24 µM)
14 | CCCCCCCCN(CCCCCCCC)CCO[C@H]1[C@H](O[C@H]2C(O[C@H]3O[C@H](CO)[C@@H](O)[C@H](O)[C@H]3N)[C@@H](N)C[C@@H](N)[C@@H]2O)O[C@H](CO)[C@H]1O[C@H]1O[C@@H](CN)[C@@H](O)[C@H](O)[C@H]1N (some centres not stated) | 5 (≈ 5.66 µM) | 1.2 (≈ 1.36 µM)
15 | NC[C@@H]1O[C@H](O[C@H]2[C@@H](OCCNc3cccc(O)c3)[C@H](O[C@@H]3[C@@H](O)[C@H](N)C[C@H](N)[C@H]3O[C@H]3O[C@H](CO)[C@@H](O)[C@H](O)[C@H]3N)O[C@@H]2CO)[C@H](N)[C@@H](O)[C@@H]1O | 12 (≈ 16 µM) | 2 (≈ 2.66 µM)
16 | NCCNCCO[C@H]1[C@H](O[C@@H]2[C@@H](O)[C@H](N)C[C@H](N)[C@H]2O[C@H]2O[C@H](CO)[C@@H](O)[C@H](O)[C@H]2N)O[C@H](CO)[C@H]1O[C@H]1O[C@@H](CN)[C@@H](O)[C@H](O)[C@H]1N | 6 (≈ 8.55 µM) | 2 (≈ 2.85 µM)

Row | SMILES | MIC (Escherichia coli) [µg/mL] | MIC (Staphylococcus aureus) [µg/mL]
17 | NC[C@@H]1O[C@H](O[C@H]2[C@@H](OCCNCCCCc3ccccc3)[C@H](O[C@@H]3[C@@H](O)[C@H](N)C[C@H](N)[C@H]3O[C@H]3O[C@H](CO)[C@@H](O)[C@H](O)[C@H]3N)O[C@@H]2CO)[C@H](N)[C@@H](O)[C@@H]1O | 10 (≈ 12.6 µM) | 3 (≈ 3.79 µM)
18 | NC[C@@H]1O[C@H](O[C@H]2[C@@H](OCCNc3cnc4ccccc4c3)[C@H](O[C@@H]3[C@@H](O)[C@H](N)C[C@H](N)[C@H]3O[C@H]3O[C@H](CO)[C@@H](O)[C@H](O)[C@H]3N)O[C@@H]2CO)[C@H](N)[C@@H](O)[C@@H]1O | 12 (≈ 15.3 µM) | 1 (≈ 1.27 µM)
19 | N[C@H]1[C@@H](O[C@H]2[C@H](O[C@@H]3O[C@H](CO)[C@@H](O)[C@H]3O)[C@@H](O)[C@H](N)C[C@@H]2N)O[C@H](CO)[C@@H](O)[C@@H]1O | > 100 | > 100
20 | NC[C@@H]1O[C@H](O[C@H]2[C@@H](OCCNCC3CCCNC3)[C@H](O[C@@H]3[C@@H](O)[C@H](N)C[C@H](N)[C@H]3O[C@H]3O[C@H](CO)[C@@H](O)[C@H](O)[C@H]3N)O[C@@H]2CO)[C@H](N)[C@@H](O)[C@@H]1O (some centres not stated) | 1.5 (≈ 1.98 µM) | 3 (≈ 3.97 µM)
21 | NC[C@@H]1O[C@H](O[C@H]2[C@@H](OCCN(CCCc3ccccc3)CCc3ccccc3)[C@H](O[C@H]3C(O[C@H]4O[C@H](CO)[C@@H](O)[C@H](O)[C@H]4N)[C@@H](N)C[C@@H](N)[C@@H]3O)O[C@@H]2CO)[C@H](N)[C@@H](O)[C@@H]1O (some centres not stated) | 10 (≈ 11.4 µM) | 0.6 (≈ 0.681 µM)
22 | NC[C@@H]1O[C@H](O[C@H]2[C@@H](OCCNCc3ccc(N)nc3)[C@H](O[C@@H]3[C@@H](O)[C@H](N)C[C@H](N)[C@H]3O[C@H]3O[C@H](CO)[C@@H](O)[C@H](O)[C@H]3N)O[C@@H]2CO)[C@H](N)[C@@H](O)[C@@H]1O | 3 (≈ 3.92 µM) | 0.3 (≈ 0.392 µM)
23 | NC[C@@H]1O[C@H](O[C@H]2[C@@H](OCCNCCc3cccnc3)[C@H](O[C@@H]3[C@@H](O)[C@H](N)C[C@H](N)[C@H]3O[C@H]3O[C@H](CO)[C@@H](O)[C@H](O)[C@H]3N)O[C@@H]2CO)[C@H](N)[C@@H](O)[C@@H]1O | 12 (≈ 15.7 µM) | < 1.5
24 | NC[C@@H]1O[C@H](O[C@H]2[C@@H](OCCNc3ccccn3)[C@H](O[C@@H]3[C@@H](O)[C@H](N)C[C@H](N)[C@H]3O[C@H]3O[C@H](CO)[C@@H](O)[C@H](O)[C@H]3N)O[C@@H]2CO)[C@H](N)[C@@H](O)[C@@H]1O | 12 (≈ 16.3 µM) | 2 (≈ 2.72 µM)
25 | NC[C@@H]1O[C@H](O[C@H]2[C@@H](OCC(O)c3ccccc3)[C@H](O[C@@H]3[C@@H](O)[C@H](N)C[C@H](N)[C@H]3O[C@H]3O[C@H](CO)[C@@H](O)[C@H](O)[C@H]3N)O[C@@H]2CO)[C@H](N)[C@@H](O)[C@@H]1O (some centres not stated) | 25 (≈ 34 µM) | 3 (≈ 4.08 µM)
26 | CC(C)(C)CCNCCO[C@H]1[C@H](O[C@@H]2[C@@H](O)[C@H](N)C[C@H](N)[C@H]2O[C@H]2O[C@H](CO)[C@@H](O)[C@H](O)[C@H]2N)O[C@H](CO)[C@H]1O[C@H]1O[C@@H](CN)[C@@H](O)[C@H](O)[C@H]1N | 10 (≈ 13.5 µM) | 0.6 (≈ 0.808 µM)
27 | COc1ccc(CCNCCO[C@H]2[C@H](O[C@@H]3[C@@H](O)[C@H](N)C[C@H](N)[C@H]3O[C@H]3O[C@H](CO)[C@@H](O)[C@H](O)[C@H]3N)O[C@H](CO)[C@H]2O[C@H]2O[C@@H](CN)[C@@H](O)[C@H](O)[C@H]2N)cc1 | 5 (≈ 6.31 µM) | < 0.6
28 | NCCO[C@H]1[C@H](O[C@@H]2[C@@H](O)[C@H](N)C[C@H](N)[C@H]2O[C@H]2O[C@H](CO)[C@@H](O)[C@H](O)[C@H]2N)O[C@H](CO)[C@H]1O[C@H]1O[C@@H](CN)[C@@H](O)[C@H](O)[C@H]1N | 12 (≈ 18.2 µM) | 2 (≈ 3.04 µM)
29 | NC[C@@H]1O[C@H](O[C@H]2[C@@H](OCCNC3C4CC5CC3CC(C4)C5O)[C@H](O[C@@H]3[C@@H](O)[C@H](N)C[C@H](N)[C@H]3O[C@H]3O[C@H](CO)[C@@H](O)[C@H](O)[C@H]3N)O[C@@H]2CO)[C@H](N)[C@@H](O)[C@@H]1O (some centres not stated) | 20 (≈ 24.7 µM) | 1 (≈ 1.24 µM)
30 | NC[C@@H]1O[C@H](O[C@H]2[C@@H](OCCNC3CCCNC3)[C@H](O[C@@H]3[C@@H](O)[C@H](N)C[C@H](N)[C@H]3O[C@H]3O[C@H](CO)[C@@H](O)[C@H](O)[C@H]3N)O[C@@H]2CO)[C@H](N)[C@@H](O)[C@@H]1O (some centres not stated) | 1.5 (≈ 2.02 µM) | 3 (≈ 4.04 µM)
31 | NC[C@@H]1O[C@H](O[C@H]2[C@@H](O)[C@H](O[C@@H]3[C@@H](O)[C@H](N)C[C@H](N)[C@H]3O[C@H]3O[C@H](CO)[C@@H](O)[C@H](O)[C@H]3N)O[C@@H]2CO)[C@H](N)[C@@H](O)[C@@H]1O [PAROMOMYCIN] | 3 (≈ 4.87 µM) | 1 (≈ 1.62 µM)
